Assay results from the array DNA melting data of Ke et al. (doi:10.1101/2024.01.08.574731).

Columns and labels:
[1] = folding enthalpy; higher = less favourable; fluorescence melt of hairpins on a sequencing array, two-state fit; details: sodium 0.088 M
Summary of the method: (§1)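 Library hairpins on a sequenced MiSeq flow cell carried annealed Cy3 and quencher oligos, and their Cy3 fluorescence was imaged in 50 mM Na-HEPES pH 8.0 with 25 mM NaCl, in 2.5 °C steps up to 60 °C. Signals were normalised to Cy3 before quenching and to control constructs. Melting temperature and folding enthalpy were obtained from bootstrapped two-state fits, combined by inverse-variance weighting across four replicates, and the fitted temperatures were then raised by 9.35 °C to match UV melts.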

[2] = melting temperature; fluorescence melt of hairpins on a sequencing array, two-state fit, raised by 9.35 °C to match UV melts; details: sodium 0.088 M
Summary of the method: as §1

Row | Sequence | folding enthalpy [1] [kcal/mol] | Tm [2] [°C]
1 | GACTCGGGAAACCGAGCC (.(((((....))))).) | -17 | 47.8
2 | GACTCTGGAAACAGAGCC (.(((((....))))).) | -18.3 | 43
3 | GACTCTGGAAACAGAGTC (((((((....))))))) | -34.3 | 63.9
4 | GACTGAGGAAACTTAGTC ((((.((....)).)))) | -26.3 | 39.4
5 | GACTGCGAAAGCAACGTC ((((((....)))..))) | -15.2 | 38.8
6 | GACTGCGAAAGCACTGTC ((((((....)))..))) | -12.8 | 39.9
7 | GACTGCGAAAGCATTGTC ((((((....)))..))) | -10.4 | 42
8 | GACTGGACGAAAGTCGTC (((..(((....)))))) | -12.4 | 46.8
9 | GACTGGGAAACCAGTC ((((((....)))))) | -35.1 | 60.1
10 | GACTGGGGAAACCCAGCC (.(((((....))))).) | -15.4 | 44.7
11 | GACTGGGGAAACCTAGTC ((((.((....)).)))) | -32.8 | 47.8
12 | GACTGTACGAAAGTAGTC (((..(((....)))))) | -28.8 | 36.9
13 | GACTGTCCGAAAGGAGTC (((..(((....)))))) | -14.6 | 36.1
14 | GACTGTGGAAACACAGTC (((((((....))))))) | -37.5 | 66.5
15 | GACTGTGGAAACATAGTC ((((.((....)).)))) | -28.5 | 45.2
16 | GACTTAACGAAAGTTGTC (((..(((....)))))) | -16.8 | 32.2
17 | GACTTACCGAAAGGTGTC (((..(((....)))))) | -16.4 | 36.3
18 | GACTTACGAAAGTACGTC (((.(((....))).))) | -33.2 | 44.3
19 | GACTTAGAAATAAGTC ((((((....)))))) | -30 | 43.8
20 | GACTTAGGAAACTAAGTC (((((((....))))))) | -37.3 | 53.8
21 | GACTTAGGAAACTAGGTC (((.(((....))).))) | -32.1 | 36.8
22 | GACTTAGGAAACTGAGTC ((((.((....)).)))) | -36.1 | 41.2
23 | GACTTCCCGAAAGGGGTC (((..(((....)))))) | -10.5 | 34

Row | Sequence | folding enthalpy [1] [kcal/mol] | Tm [2] [°C]
24 | GACTTCGGAAACGAGGTC (((.(((....))).))) | -35.9 | 49.9
25 | GACTTGCGAAAGCAGTC (((.(((....)))))) | -17.4 | 51.9
26 | GACTTGCGAAAGCATGTC (((.(((....))).))) | -25.2 | 55.8
27 | GACTTGGCGAAAGCCGTC (((..(((....)))))) | -7.4 | 48.4
28 | GACTTGGGAAACCGAGTC ((((.((....)).)))) | -45.3 | 49.5
29 | GACTTTGGAAACAAAGTC (((((((....))))))) | -44.5 | 57.8
30 | GAGAAAGAAATTTCTC ((((((....)))))) | -18.8 | 36.4
31 | GAGAAAGGAAACTTTCTC (((((((....))))))) | -39.2 | 50.8
32 | GAGAACGAAAGTTAGCTC ((((((....)))..))) | -10 | 24.5
33 | GAGAACGAAAGTTCACTC ((((((....)))..))) | -17.2 | 44.3
34 | GAGAAGGGAAACCTTCCC (.(((((....))))).) | -15.9 | 34.6
35 | GAGAAGGGAAACTTTCTC (((((.(....).))))) | -22.7 | 31.8
36 | GAGAATGGAAACATTTTC ((.((((....)))).)) | -14.8 | 29.4
37 | GAGACCCCGAAAGGGCTC (((..(((....)))))) | -22.6 | 47.2
38 | GAGACCGAAAGGTACTC ((((((....))).))) | -17.5 | 43.3
39 | GAGACCGAAAGGTGGCTC ((((((....)))..))) | -19.2 | 43.4
40 | GAGACCGCGAAAGCGCTC (((..(((....)))))) | -7.65 | 26.6
41 | GAGACCGGAAACAGTCTC (((((.(....).))))) | -27.5 | 40.4
42 | GAGACGACGAAAGTCCTC (((..(((....)))))) | -16.7 | 26.8
43 | GAGACGCGAAAGCGACTC (((.(((....))).))) | -24.9 | 66.4
44 | GAGACGCGAAAGCGCCTC (((.(((....))).))) | -30.3 | 58.7
45 | GAGACGGGAAACCGTTTC ((.((((....)))).)) | -23.4 | 45.8
46 | GAGACTGCGAAAGCACTC (((..(((....)))))) | -9.86 | 26.7

Row | Sequence | folding enthalpy [1] [kcal/mol] | Tm [2] [°C]
47 | GAGACTGGAAACAGTCCC (.(((((....))))).) | -11 | 44.9
48 | GAGAGAACGAAAGTTCTC (((..(((....)))))) | -14.7 | 52.5
49 | GAGAGACGAAAGTCCCTC (((.(((....))).))) | -25.8 | 44.9
50 | GAGAGAGAAATCTCTC ((((((....)))))) | -27.6 | 45.8
51 | GAGAGCACGAAAGTGCTC (((..(((....)))))) | -7.79 | 64.1
52 | GAGAGCCGAAAGGCCCTC (((.(((....))).))) | -18.3 | 51.3
53 | GAGAGCGAAAGCTACTC ((((((....))).))) | -14.5 | 43.7
54 | GAGAGCGAAAGCTTCCTC ((((((....)))..))) | -10.7 | 27.3
55 | GAGAGGACGAAAGTCCTC (((..(((....)))))) | -8.73 | 60.8
56 | GAGAGGCGAAAGCCACTC (((.(((....))).))) | -20.6 | 53.3
57 | GAGAGGGCGAAAGCCCTC (((..(((....)))))) | -6.41 | 66.5
58 | GAGAGGGGAAACCCCCTC (((.(((....))).))) | -14.9 | 47.9
59 | GAGAGGGGAAACCCTCCC (.(((((....))))).) | -13.7 | 41.2
60 | GAGAGGGGAAACCCTCTC (((((((....))))))) | -39 | 63.5
61 | GAGAGTGGAAACGCTTTC ((.((.(....).)).)) | -9.25 | 27.3
62 | GAGATAGGAAACTATCTC (((((((....))))))) | -35 | 53.1
63 | GAGATCACGAAAGTGCTC (((..(((....)))))) | -12.1 | 29.9
64 | GAGATCGAAAGATCTC ((((((....)))))) | -38.2 | 63.2
65 | GAGATCGGAAACGACCTC (((.(((....))).))) | -29.8 | 42.5
66 | GAGATCGGAAACGATCCC (.(((((....))))).) | -12.9 | 42.9
67 | GAGATGCCGAAAGGCCTC (((..(((....)))))) | -10.1 | 32.1
68 | GAGATGCGAAAGCACCTC (((.(((....))).))) | -23.9 | 49
69 | GAGATGGGAAACCACCTC (((.(((....))).))) | -31.1 | 36.1

Row | Sequence | folding enthalpy [1] [kcal/mol] | Tm [2] [°C]
70 | GAGATTCCGAAAGGACTC (((..(((....)))))) | -12.2 | 30.5
71 | GAGATTGGAAACAACCTC (((.(((....))).))) | -21 | 32
72 | GAGATTGGAAACAGTCTC ((((.((....)).)))) | -27.4 | 40.8
73 | GAGCAACGAAAGTTCTC (((.(((....)))))) | -20.1 | 35.6
74 | GAGCAAGGAAACTTGCCC (.(((((....))))).) | -11 | 41
75 | GAGCACCGAAAGGTACTC (((.(((....))).))) | -36.7 | 50
76 | GAGCACGAAAGTGGACTC ((((((....)))..))) | -14.2 | 48.7
77 | GAGCACGAAAGTGGTCTC ((((((....)))..))) | -24 | 60
78 | GAGCACGGAAACACGCTC ((((..(....)..)))) | -28.3 | 37
79 | GAGCAGCCGAAAGGCCTC (((..(((....)))))) | -10.8 | 31.7
80 | GAGCAGGCGAAAGCCCTC (((..(((....)))))) | -9.52 | 31.7
81 | GAGCATGGAAACATGCTC (((((((....))))))) | -37.1 | 67.5
82 | GAGCCAGAAATGGCTC ((((((....)))))) | -32.4 | 66.8
83 | GAGCCCCGAAAGGGACTC (((.(((....))).))) | -35.2 | 58.6
84 | GAGCCCCGAAAGGGCCTC (((.(((....))).))) | -14.6 | 47.3
85 | GAGCCCGAAAGGGAACTC ((((((....)))..))) | -16.4 | 47.5
86 | GAGCCCGAAAGGGCCCTC ((((((....)))..))) | -9.76 | 47.6
87 | GAGCCCGGAAACGAGCCC (.((.((....)).)).) | -14 | 29.1
88 | GAGCCGACGAAAGTCCTC (((..(((....)))))) | -8.43 | 27.9
89 | GAGCCGCGAAAGCGACTC (((.(((....))).))) | -26.2 | 65.3
90 | GAGCCGGGAAACCGACTC (((.(((....))).))) | -42.8 | 49.5
91 | GAGCGACGAAAGTCACTC (((.(((....))).))) | -25.9 | 52.2
